Measurements published in ChEMBL document CHEMBL1148671, “Synthesis and antibacterial activity of C12 des-methyl ketolides” (2006).
≈ marks a conversion by molar mass, not a printed value.

Key:
Type in all cases: functional
Streptococcus pneumoniae [1] = experiment: Antibacterial activity against Streptococcus pneumoniae 280-962 by broth microdilution method
Outline: (§1)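 In vitro activity was read as the minimum inhibitory concentration (MIC) by broth microdilution and reported in μg/mL. The S. pneumoniae panel included erythromycin-resistant strains carrying mef or erm genes. Telithromycin and clarithromycin were run as comparators in every assay.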

Staphylococcus aureus [2] = experiment: Antibacterial activity against Staphylococcus aureus 29213 by broth microdilution method; conditions: ATCC29213; outline: as §1
Streptococcus pneumoniae [3] = experiment: Antibacterial activity against Streptococcus pneumoniae 297-749 by broth microdilution method; outline: as §1
Staphylococcus aureus [4] = experiment: Antibacterial activity against Staphylococcus aureus 33591 by broth microdilution method; outline: as §1
[5] = system: Staphylococcus epidermidis; experiment: Antibacterial activity against Staphylococcus epidermidis 14990 by broth microdilution method; outline: as §1
Streptococcus pneumoniae [6] = experiment: Antibacterial activity against erythromycin-resistant Streptococcus pneumoniae erm 6849 by broth microdilution method
Enterococcus faecalis [7] = experiment: Antibacterial activity against Enterococcus faecalis 29212 by broth microdilution method; outline: as §1
Streptococcus pneumoniae [8] = experiment: Antibacterial activity against erythromycin-resistant Streptococcus pneumoniae mef 5654 by broth microdilution method
Haemophilus influenzae [9] = experiment: Antibacterial activity against Haemophilus influenzae 49247 by broth microdilution method; outline: as §1
Haemophilus influenzae [10] = experiment: Antibacterial activity against Haemophilus influenzae 2762 by broth microdilution method; outline: as §1
Streptococcus pneumoniae [11] = experiment: Antibacterial activity against erythromycin-resistant Streptococcus pneumoniae mef S 3427 by broth microdilution method
[12] = system: Staphylococcus epidermidis; experiment: Antibacterial activity against Staphylococcus epidermidis f50654 by broth microdilution method; outline: as §1
Enterococcus faecalis [13] = experiment: Antibacterial activity against Enterococcus faecalis bc11148-2 by broth microdilution method; outline: as §1
Streptococcus pneumoniae [14] = experiment: Antibacterial activity against Streptococcus pneumoniae 49619 by broth microdilution method; outline: as §1
Streptococcus pyogenes = experiment: Antibacterial activity against Streptococcus pyogenes 8668 by broth microdilution method; outline: as §1

Structure (SMILES) | MIC (Streptococcus pneumoniae [1]) [µg/mL] | MIC (Staphylococcus aureus [2]) [µg/mL] | MIC (Streptococcus pneumoniae [3]) [µg/mL] | MIC (Staphylococcus aureus [4]) [µg/mL] | MIC [5] [µg/mL] | MIC (Streptococcus pneumoniae [6]) [µg/mL] | MIC (Enterococcus faecalis [7]) [µg/mL] | MIC (Streptococcus pneumoniae [8]) [µg/mL] | MIC (Haemophilus influenzae [9]) [µg/mL] | MIC (Haemophilus influenzae [10]) [µg/mL] | MIC (Streptococcus pneumoniae [11]) [µg/mL] | MIC [12] [µg/mL] | MIC (Enterococcus faecalis [13]) [µg/mL] | MIC (Streptococcus pneumoniae [14]) [µg/mL] | MIC (Streptococcus pyogenes) [µg/mL]
CC[C@H]1OC(=O)[C@H](C)C(=O)[C@H](C)[C@@H](O[C@@H]2O[C@H](C)C[C@H](N(C)C)[C@H]2O)[C@](C)(OC)C[C@@H](C)C(=O)[C@H](C)[C@@H]2[C@@H]1OC(=O)N2CCCCn1cnc(-c2cccnc2)c1 | ≤ 0.05 | 0.2 (≈ 0.251 µM) | ≤ 0.05 | > 50 | 0.78 (≈ 0.977 µM) | 0.2 (≈ 0.251 µM) | 0.1 (≈ 0.125 µM) | 1.56 (≈ 1.95 µM) | 6.25 (≈ 7.83 µM) | 0.78 (≈ 0.977 µM) | 0.2 (≈ 0.251 µM) | 0.2 (≈ 0.251 µM) | > 50 | ≤ 0.05 | ≤ 0.05
CC[C@H]1OC(=O)[C@H](C)C(=O)[C@H](C)[C@@H](O[C@@H]2O[C@H](C)C[C@H](N(C)C)[C@H]2O)[C@](C)(OC)C[C@@H](C)C(=O)[C@H](C)[C@H]2N(CCCCn3cnc(-c4cccnc4)c3)C(=O)O[C@]12C [TELITHROMYCIN] | – | – | – | – | – | – | – | 0.4 (≈ 0.493 µM) | – | – | – | – | – | – | –
CC[C@H]1OC(=O)[C@H](C)C(=O)[C@H](C)[C@@H](O[C@@H]2O[C@H](C)C[C@H](N(C)C)[C@H]2O)[C@](C)(OC)C[C@@H](C)C(=O)[C@H](C)[C@@H]2[C@@H]1OC(=O)N2CCCCc1ccnc2ccccc12 | ≤ 0.05 | 0.1 (≈ 0.128 µM) | ≤ 0.05 | > 50 | 0.1 (≈ 0.128 µM) | 6.25 (≈ 7.99 µM) | ≤ 0.05 | 0.1 (≈ 0.128 µM) | 1.56 (≈ 1.99 µM) | – | – | 0.1 (≈ 0.128 µM) | > 50 | ≤ 0.05 | ≤ 0.05
CC[C@H]1OC(=O)[C@H](C)C(=O)[C@H](C)[C@@H](O[C@@H]2O[C@H](C)C[C@H](N(C)C)[C@H]2O)[C@](C)(OC)C[C@@H](C)C(=O)[C@H](C)[C@@H]2[C@@H]1OC(=O)N2CCCCn1cnc(-c2ccc(C)nc2)c1 | ≤ 0.05 | 0.2 (≈ 0.246 µM) | ≤ 0.05 | > 50 | 0.2 (≈ 0.246 µM) | 50 (≈ 61.6 µM) | 0.1 (≈ 0.123 µM) | 1.56 (≈ 1.92 µM) | 3.13 (≈ 3.85 µM) | 1.56 (≈ 1.92 µM) | 0.4 (≈ 0.493 µM) | 0.2 (≈ 0.246 µM) | 3.13 (≈ 3.85 µM) | ≤ 0.05 | ≤ 0.05
CC[C@H]1OC(=O)[C@H](C)C(=O)[C@H](C)[C@@H](O[C@@H]2O[C@H](C)C[C@H](N(C)C)[C@H]2O)[C@](C)(OC)C[C@@H](C)C(=O)[C@H](C)[C@@H]2[C@@H]1OC(=O)N2CCCCc1cnc2ccccc2c1 | ≤ 0.05 | 0.4 (≈ 0.512 µM) | ≤ 0.05 | > 50 | 0.2 (≈ 0.256 µM) | 0.4 (≈ 0.512 µM) | 0.1 (≈ 0.128 µM) | 0.2 (≈ 0.256 µM) | 6.25 (≈ 7.99 µM) | 1.56 (≈ 1.99 µM) | 0.1 (≈ 0.128 µM) | 0.4 (≈ 0.512 µM) | 12.5 (≈ 16 µM) | ≤ 0.05 | ≤ 0.05
CC[C@H]1OC(=O)[C@H](C)C(=O)[C@H](C)[C@@H](O[C@@H]2O[C@H](C)C[C@H](N(C)C)[C@H]2O)[C@](C)(OC)C[C@@H](C)C(=O)[C@H](C)[C@@H]2[C@@H]1OC(=O)N2CCCCn1cnc(-c2ccccc2)c1 | ≤ 0.05 | 0.2 (≈ 0.251 µM) | ≤ 0.05 | > 50 | 0.1 (≈ 0.125 µM) | 0.78 (≈ 0.979 µM) | 0.1 (≈ 0.125 µM) | 0.2 (≈ 0.251 µM) | 3.13 (≈ 3.93 µM) | – | – | 0.2 (≈ 0.251 µM) | > 50 | ≤ 0.05 | ≤ 0.05
CC[C@H]1OC(=O)[C@H](C)C(=O)[C@H](C)[C@@H](O[C@@H]2O[C@H](C)C[C@H](N(C)C)[C@H]2O)[C@](C)(OC)C[C@@H](C)C(=O)[C@H](C)[C@@H]2[C@@H]1OC(=O)N2CCCCc1ncc(-c2ccccc2)s1 | ≤ 0.05 | 0.78 (≈ 0.958 µM) | ≤ 0.05 | > 50 | 0.78 (≈ 0.958 µM) | 25 (≈ 30.7 µM) | 0.4 (≈ 0.491 µM) | 1.56 (≈ 1.92 µM) | 12.5 (≈ 15.4 µM) | 3.13 (≈ 3.84 µM) | 0.1 (≈ 0.123 µM) | 0.4 (≈ 0.491 µM) | 6.25 (≈ 7.68 µM) | ≤ 0.05 | 0.2 (≈ 0.246 µM)
CC[C@H]1OC(=O)[C@H](C)C(=O)[C@H](C)[C@@H](O[C@@H]2O[C@H](C)C[C@H](N(C)C)[C@H]2O)[C@](C)(OC)C[C@@H](C)C(=O)[C@H](C)[C@@H]2[C@@H]1OC(=O)N2CCCCn1cnc(-c2ccc(OC)nc2)c1 | ≤ 0.05 | 0.2 (≈ 0.242 µM) | ≤ 0.05 | > 50 | 0.1 (≈ 0.121 µM) | 50 (≈ 60.4 µM) | ≤ 0.05 | 0.78 (≈ 0.942 µM) | 6.25 (≈ 7.55 µM) | 1.56 (≈ 1.88 µM) | 0.1 (≈ 0.121 µM) | 0.2 (≈ 0.242 µM) | 6.25 (≈ 7.55 µM) | ≤ 0.05 | ≤ 0.05
